We go through 18 molecules from ChEMBL document CHEMBL2331405, “Benzanilide-Biphenyl Replacement: A Bioisosteric Approach to Quinoline Carboxamide-Type ABCG2 Modulators” (ACS Med Chem Lett, 2013).

The structures appear in SMILES notation.

For data set [1], the target named is T1, ABCG2 (Homo sapiens, UniProt Q9UNQ0).
T1 sequence (Q9UNQ0 whole entry): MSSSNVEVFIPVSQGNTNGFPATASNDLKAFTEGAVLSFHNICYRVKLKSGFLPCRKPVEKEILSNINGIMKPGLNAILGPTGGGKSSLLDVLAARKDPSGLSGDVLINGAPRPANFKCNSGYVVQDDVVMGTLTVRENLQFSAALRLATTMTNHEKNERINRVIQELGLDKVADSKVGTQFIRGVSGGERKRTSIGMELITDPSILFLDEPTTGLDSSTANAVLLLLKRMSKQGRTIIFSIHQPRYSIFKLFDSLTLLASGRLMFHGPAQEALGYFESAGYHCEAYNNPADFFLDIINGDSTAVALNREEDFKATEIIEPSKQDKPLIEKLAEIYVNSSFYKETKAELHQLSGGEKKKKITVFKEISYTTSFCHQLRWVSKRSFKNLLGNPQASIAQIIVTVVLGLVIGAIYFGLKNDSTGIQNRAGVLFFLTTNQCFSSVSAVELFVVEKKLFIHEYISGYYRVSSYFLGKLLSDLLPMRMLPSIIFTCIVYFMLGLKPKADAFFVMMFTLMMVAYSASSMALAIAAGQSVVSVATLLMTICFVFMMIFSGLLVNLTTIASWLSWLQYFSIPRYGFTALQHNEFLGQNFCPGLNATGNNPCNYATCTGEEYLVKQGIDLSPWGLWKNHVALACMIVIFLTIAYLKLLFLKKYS
Kind of data set: Inhibition of ABCG2 in human MCF7/Topo cells at 70 to 100 uM after 2 hrs by Hoechst 33342 microplate assay relative to 10 uM fumitremorgin. Particulars: probe Hoechst 33342, read-out: Imax; call rule not given here. Type of data set: cell-based.

The target in data set [2] is T2, ATP-dependent translocase ABCB1 (Homo sapiens, UniProt P08183). Kind of data set: Inhibition of ABCB1 in human KBV1 cells up to 100 uM after 10 mins by Calcein-AM microplate assay. Format: cell-based. Particulars: kbv1, 10 min. In outline: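 Microplate calcein-AM efflux assay in ABCB1-overexpressing Kb-V1 cells. Values are means ± SEM from two to three independent experiments, each run in triplicate.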

A short description of data set [3]: Half life in NMRI nu/nu mouse plasma at 3 mM by RP-HPLC analysis. Format: ADME, cell-free.
The target of data set [4] is T3, Broad substrate specificity ATP-binding cassette transporter ABCG2 (Homo sapiens, UniProt Q9UNQ0).
T3 sequence (Q9UNQ0 whole entry): T1 sequence (Q9UNQ0 whole entry)
Kind of data set: Inhibition of ABCG2 in human MCF7/Topo cells after 2 hrs by Hoechst 33342 microplate assay. Format: cell-based. Particulars: for inhibition (INH): human, mcf7/topo, 2 h.

Data set [5] deals with T2, ATP-dependent translocase ABCB1. Kind of data set: Inhibition of ABCB1 in human KBV1 cells after 10 mins by Calcein-AM microplate assay. Format: cell-based.
A further data set deals with ABCB1 (Homo sapiens, UniProt P08183). Kind of data set: Inhibition of ABCB1 in human KBV1 cells after 10 mins by Calcein-AM microplate assay relative to 1 uM tariquidar. The note with it: probe calcein-AM. Format: cell-based. In outline: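 Microplate calcein-AM assay in ABCB1-overexpressing Kb-V1 cells. Maximal inhibition is expressed as a percentage of the maximal response to tariquidar at 1 μM. Means ± SEM come from two to three independent experiments, each run in triplicate.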

In a further data set the test system is Plasma. Kind of data set: Stability in NMRI nu/nu mouse plasma at 3 mM measured within 30 mins by RP-HPLC analysis. Particulars: 0.5 h, 3000 µM. Format: ADME, cell-free.
Data set [6] concerns the target T1, ABCG2. Kind of data set: Ratio of compound IC50 to elacridar IC50 for ABCG2 in human MCF7/Topo cells after 2 hrs by Hoechst 33342 microplate assay. Format: cell-based. The note with it: probe Hoechst 33342, read-out: Ratio IC50.

ABCB1, sequence (P08183 whole entry): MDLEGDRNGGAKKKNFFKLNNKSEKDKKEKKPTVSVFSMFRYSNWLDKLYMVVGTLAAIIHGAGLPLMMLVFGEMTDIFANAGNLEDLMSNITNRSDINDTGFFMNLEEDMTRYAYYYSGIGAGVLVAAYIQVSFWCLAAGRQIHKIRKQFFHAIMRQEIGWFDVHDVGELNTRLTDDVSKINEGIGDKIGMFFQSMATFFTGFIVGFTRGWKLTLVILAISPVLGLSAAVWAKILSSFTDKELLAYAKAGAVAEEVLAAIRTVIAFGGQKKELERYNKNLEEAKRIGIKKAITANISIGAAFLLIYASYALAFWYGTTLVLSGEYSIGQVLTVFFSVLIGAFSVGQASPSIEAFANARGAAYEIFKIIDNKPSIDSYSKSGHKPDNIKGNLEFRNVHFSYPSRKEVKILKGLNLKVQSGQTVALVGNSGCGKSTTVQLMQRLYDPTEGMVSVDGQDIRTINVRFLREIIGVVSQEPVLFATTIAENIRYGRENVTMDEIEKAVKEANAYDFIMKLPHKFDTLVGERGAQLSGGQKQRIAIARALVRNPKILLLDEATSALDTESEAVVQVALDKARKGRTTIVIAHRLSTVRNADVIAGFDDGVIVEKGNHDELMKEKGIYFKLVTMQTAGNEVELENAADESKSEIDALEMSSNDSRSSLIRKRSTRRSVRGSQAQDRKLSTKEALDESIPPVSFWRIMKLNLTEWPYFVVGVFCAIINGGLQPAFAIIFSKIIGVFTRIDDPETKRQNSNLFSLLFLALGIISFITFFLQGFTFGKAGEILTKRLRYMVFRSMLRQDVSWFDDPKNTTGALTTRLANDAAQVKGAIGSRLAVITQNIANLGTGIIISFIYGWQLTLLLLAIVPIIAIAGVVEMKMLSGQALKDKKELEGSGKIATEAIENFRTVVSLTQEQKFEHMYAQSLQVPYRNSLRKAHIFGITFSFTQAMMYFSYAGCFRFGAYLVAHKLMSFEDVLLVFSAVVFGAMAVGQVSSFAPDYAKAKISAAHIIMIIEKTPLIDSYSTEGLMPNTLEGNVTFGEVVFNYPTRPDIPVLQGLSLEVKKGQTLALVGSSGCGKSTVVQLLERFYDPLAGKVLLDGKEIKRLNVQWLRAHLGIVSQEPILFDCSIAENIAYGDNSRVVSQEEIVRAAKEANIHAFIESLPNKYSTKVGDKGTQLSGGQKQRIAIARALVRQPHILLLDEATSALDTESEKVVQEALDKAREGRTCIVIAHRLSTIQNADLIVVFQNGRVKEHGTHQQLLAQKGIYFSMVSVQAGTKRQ
T2 sequence (P08183 whole entry): as above

Regarding `COC(=O)c1ccc(-c2ccc(CCN3CCc4ccccc4C3)cc2)cc1NC(=O)c1ccc2ccccc2n1`, at ABCG2 [1], the Emax at 2 h came to 90%. The “inhibition (INH)” value in data set [2] is “Not Active”. Besides, the half-life at 3000 µM in data set [3] is 24 h. In data set [4], this molecule gave an IC50 of 1100 nM.

With `COC(=O)c1ccc(-c2ccc(CN3CCc4ccccc4C3)cc2)cc1NC(=O)c1ccc2ncccc2c1`, on ABCG2 [1], the Emax at 2 h stood at 94%. Moreover, in data set [3], the half-life at 3000 µM is 24 h. The IC50 in data set [5] was 4490 nM; in data set [4] it was 641 nM.

`COCCOCCOCCOc1cc2c(cc1OC)CN(Cc1ccc(-c3ccc(C(=O)OC)c(NC(=O)c4ccc5ccccc5n4)c3)cc1)CC2`: on ABCG2 [1], the Emax at 2 h was 114%. The “inhibition (INH)” value in data set [2] is listed as “Not Active”. In data set [3], this molecule showed a half-life at 3000 µM of 24 h. The same molecule had an IC50 in data set [4] of 1030 nM.

With `COCCOCCOCCOc1cc2c(cc1OCCOCCOCCOC)CN(CCc1ccc(-c3ccc(C(=O)OC)c(NC(=O)c4ccc5ccccc5n4)c3)cc1)CC2`, the inhibition at 10 min at ABCB1 is 50%. In addition, at ABCG2 [1], the Emax at 2 h was found to be 112%. This molecule also gave a half-life at 3000 µM in data set [3] of 24 h. Also, the results for the IC50 in data set [5] and in data set [4] were 5990 nM and 544 nM, respectively. For the same molecule, the “inhibition (INH)” value in data set [4] is listed as “Dose-dependent effect”.

Regarding `COC(=O)c1ccc(-c2ccc(CN3CCc4ccccc4C3)cc2)cc1NC(=O)c1ccc2ccccc2n1`, the Emax at 2 h at ABCG2 [1] stood at 85%. In addition, the “inhibition (INH)” value in data set [2] was “Not Active”. The molecule also showed a half-life at 3000 µM in data set [3] of 24 h. This molecule registered an IC50 in data set [4] of 1460 nM.

`COCCOCCOCCOc1cc2c(cc1OCCOCCOCCOC)CN(Cc1ccc(-c3ccc(C(=O)OC)c(NC(=O)c4ccc5ccccc5n4)c3)cc1)CC2`: the Emax at 2 h on ABCG2 [1] worked out at 103%. Besides, in data set [2], the “inhibition (INH)” value is “Not Active”. The molecule further gave a half-life at 3000 µM in data set [3] of 24 h. Further, the IC50 in data set [4] is 839 nM.

Take `COC(=O)c1ccc(-c2ccc(CN3CCc4cc(OC)c(OC)cc4C3)cc2)cc1NC(=O)c1ccc2ccccc2n1`: the Emax at 2 h at ABCG2 [1] was found to be 87%. The “inhibition (INH)” value in data set [2] is “Not Active”. Also, the half-life at 3000 µM in data set [3] is 24 h. In data set [4], the IC50 is 943 nM.

Take `COCCOCCOCCOc1cc2c(cc1OC)CCN(Cc1ccc(-c3ccc(C(=O)OC)c(NC(=O)c4ccc5ccccc5n4)c3)cc1)C2`: at ABCB1, the inhibition at 10 min was 20%. Moreover, the Emax at 2 h on ABCG2 [1] amounted to 109%. This molecule also had a half-life at 3000 µM in data set [3] of 24 h. Further, the IC50 was 1230 nM in data set [5] and 591 nM in data set [4]. Also, the “inhibition (INH)” value in data set [4] is on record as “Dose-dependent effect”.

Consider `COc1ccc2c3c([nH]c2c1)[C@H](C=C(C)C)N1C(=O)[C@@H]2CCCN2C(=O)[C@@H]1C3` [FUMITREMORGIN], for which, at ABCG2 [1], the Emax at 2 h was determined as 100%. Besides, the IC50 in data set [4] was 731 nM.

On to `COc1cc2c(cc1OC)CN(CCc1ccc(NC(=O)c3cccc4c(=O)c5cccc(OC)c5[nH]c34)cc1)CC2`, for which the Emax at 2 h on ABCG2 [1] was determined as 63%.

On to `COCCOCCOCCOc1cc2c(cc1OC)CCN(CCc1ccc(NC(=O)c3ccc(C(=O)OC)c(NC(=O)c4ccc5ccccc5n4)c3)cc1)C2`, for which the Stability result in the data set with Plasma is on record as “Unstable”. In data set [3], this molecule registered a half-life at 3000 µM of 0.167 h.

With `COCCOCCOCCOc1cc2c(cc1OC)CN(Cc1ccc(-c3ccc(C(=O)OC)c(NC(=O)c4ccc5ncccc5c4)c3)cc1)CC2`, at ABCG2 [1], the Emax at 2 h came out at 67%. For the same molecule, the half-life at 3000 µM in data set [3] is 24 h. Also, the IC50 in data set [5] was 18000 nM; in data set [4] it was 237 nM.

As to `COC(=O)c1ccc(-c2ccc(CN3CCc4cc(OC)c(OC)cc4C3)cc2)cc1NC(=O)c1ccc2ncccc2c1`, the Emax at 2 h at ABCG2 [1] is 92%. For the same molecule, the half-life at 3000 µM in data set [3] is 24 h. For the same molecule, the IC50 is 10900 nM in data set [5] and 1540 nM in data set [4].

With `COC(=O)c1ccc(C(=O)Nc2ccc(CCN3CCc4cc(OC)c(OC)cc4C3)cc2)cc1NC(=O)c1ccc2ccccc2n1`, in the data set on Plasma, the Stability result is “Unstable”. On ABCG2 [1], the Emax at 2 h worked out at 63%. In data set [3], this molecule returned a half-life at 3000 µM of 0.167 h. Further, in data set [4], the IC50 stood at 65 nM and the “inhibition (INH)” value is given as “Dose-dependent effect”.

As for `COc1cc2c(cc1OC)CN(CCc1ccc(NC(=O)c3cc(OC)c(OC)cc3NC(=O)c3cnc4ccccc4c3)cc1)CC2`, the selectivity ratio at 2 h at ABCG2 [6] was 4. Further, at ABCG2 [1], the Emax at 2 h is 69%. Moreover, in data set [4], the “inhibition (INH)” value is given as “Dose-dependent effect”.

For `COC(=O)c1ccc(-c2ccc(CCN3CCc4cc(OC)c(OC)cc4C3)cc2)cc1NC(=O)c1ccc2ccccc2n1`, the Emax at 2 h at ABCG2 [1] stood at 126%. The “inhibition (INH)” value in data set [2] is “Not Active”. In addition, the half-life at 3000 µM in data set [3] is 24 h. The molecule also yielded an IC50 in data set [4] of 3210 nM.

On to `COCCOCCOCCOc1cc2c(cc1OC)CCN(CCc1ccc(-c3ccc(C(=O)OC)c(NC(=O)c4ccc5ccccc5n4)c3)cc1)C2`, for which the inhibition at 10 min at ABCB1 was 50%. Further, at ABCG2 [1], the Emax at 2 h amounted to 98%. Also, the half-life at 3000 µM in data set [3] was 24 h. The IC50 in data set [5] was 5420 nM; in data set [4] it was 760 nM.

For the molecule `COc1ccc2c3c([nH]c2c1)[C@H](CC(C)C)N1C(=O)[C@H](CCC(=O)OC(C)(C)C)NC(=O)[C@@H]1C3`, the “inhibition (INH)” value in data set [2] is “Not Active”.
